Experimental data from ChEMBL document CHEMBL2331225, “Structure-based design, synthesis and evaluation of novel anthra[1,2-d]imidazole-6,11-dione derivatives as telomerase inhibitors and potential for cancer polypharmacology” (Eur J Med Chem, 2013).
The source made the active and inactive calls. The calls are words filed in the database; no cut-off is given here.

Legend:
[1] = target: T1, Telomerase reverse transcriptase (Homo sapiens, UniProt O14746); test: Inhibition of TERT transcriptional activity in human H1299 cells assessed SEAP activity at 100 uM incubated for 24 hrs by SEAP assay; assay type: cell-based; set-up: scale not given: the % may be the effect or the level left
T1 sequence (O14746 whole entry): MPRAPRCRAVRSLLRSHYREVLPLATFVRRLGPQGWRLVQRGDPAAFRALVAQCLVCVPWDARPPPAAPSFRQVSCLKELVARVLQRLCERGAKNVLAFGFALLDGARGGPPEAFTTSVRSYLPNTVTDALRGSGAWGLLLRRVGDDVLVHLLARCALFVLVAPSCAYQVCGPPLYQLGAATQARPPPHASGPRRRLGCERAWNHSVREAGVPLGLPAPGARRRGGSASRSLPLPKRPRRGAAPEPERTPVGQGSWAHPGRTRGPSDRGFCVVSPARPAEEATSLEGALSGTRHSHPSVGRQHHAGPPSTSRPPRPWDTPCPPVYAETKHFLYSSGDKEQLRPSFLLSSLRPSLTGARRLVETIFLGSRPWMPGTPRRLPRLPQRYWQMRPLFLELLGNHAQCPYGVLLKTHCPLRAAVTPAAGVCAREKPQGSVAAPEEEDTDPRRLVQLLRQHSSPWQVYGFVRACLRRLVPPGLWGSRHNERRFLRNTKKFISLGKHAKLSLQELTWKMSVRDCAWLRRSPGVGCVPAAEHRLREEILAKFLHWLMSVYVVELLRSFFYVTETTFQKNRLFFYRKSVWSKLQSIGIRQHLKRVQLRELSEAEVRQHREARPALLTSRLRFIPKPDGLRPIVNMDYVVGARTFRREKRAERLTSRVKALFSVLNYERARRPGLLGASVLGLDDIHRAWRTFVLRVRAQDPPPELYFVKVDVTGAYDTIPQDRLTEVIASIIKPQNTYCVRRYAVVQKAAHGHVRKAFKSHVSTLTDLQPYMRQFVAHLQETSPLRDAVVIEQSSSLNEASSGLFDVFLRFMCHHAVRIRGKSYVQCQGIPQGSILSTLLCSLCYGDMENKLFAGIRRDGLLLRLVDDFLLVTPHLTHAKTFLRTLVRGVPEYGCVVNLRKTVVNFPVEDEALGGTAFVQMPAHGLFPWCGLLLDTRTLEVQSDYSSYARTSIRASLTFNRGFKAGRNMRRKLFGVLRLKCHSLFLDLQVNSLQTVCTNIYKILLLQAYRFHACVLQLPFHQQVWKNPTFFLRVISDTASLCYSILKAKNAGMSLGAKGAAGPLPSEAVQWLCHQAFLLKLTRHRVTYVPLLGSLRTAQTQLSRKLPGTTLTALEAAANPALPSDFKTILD
Method in brief: (§1)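 H1299 stable clones carry the hTERT promoter (−3338 to +1 bp) upstream of SEAP, introduced by electroporation and selected with G418. About 2 × 10³ cells per well were grown 24 h at 37 °C, given fresh medium, then drug for 24 h. Collected media were heated at 65 °C for 10 min, mixed with equal SEAP buffer (2 M diethanolamine, 1 mM MgCl₂, 20 mM L-homoarginine) and p-nitrophenyl phosphate at 12 mM final.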

[2] = Cytotoxicity against human H1299 cells assessed as cell viability at 1 uM after 48 hrs by MTT assay; assay type: functional; conditions: NCI-H1299, 48 h, read-out: Activity
Method in brief: (§2)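 H1299 cells at about 2 × 10³ per well were grown 24 h at 37 °C in 5% CO₂. Compounds were dissolved in DMSO just before use and diluted into complete medium. After 48 h exposure, MTT was added for 4 h at 37 °C, then lysis buffer (20% SDS, 50% DMF) for 16 h at 37 °C. Absorbance was read at 550 nm.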

DU-145 = test: Cytotoxicity against human DU145 cells assessed as cell growth level at 10 uM; assay type: functional
[3] = Cytotoxicity against human EKVX cells assessed as cell growth level at 10 uM; assay type: functional
[4] = Cytotoxicity against human H1299 cells assessed as cell viability at 10 uM after 48 hrs by MTT assay; assay type: functional; conditions: NCI-H1299, 48 h, read-out: Activity; method in brief: as §2
SNB-19 = test: Cytotoxicity against human SNB19 cells assessed as cell growth level at 10 uM; assay type: functional
[5] = target: T1, Telomerase reverse transcriptase; test: Inhibition of TERT activity in human H1299 cells homogenates incubated for 5 mins at 100 uM by TRAP assay; assay type: cell-free
Method in brief: (§3)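 Telomerase-active extracts were prepared from H1299 cells, and lysate protein was measured against BSA standards. Compounds were tested in the TRAP assay, with RNase A-treated extracts as negative controls.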

[6] = target: T1, Telomerase reverse transcriptase; test: Inhibition of TERT transcriptional activity in human H1299 cells assessed SEAP activity at 1 uM incubated for 24 hrs by SEAP assay; assay type: cell-based; set-up: scale not given: the % may be the effect or the level left; method in brief: as §1
PC-3 [7] = test: Growth inhibition of human PC3 cells after 48 hrs by SRB assay; assay type: functional, cell-based; conditions: PC-3, 48 h
Method in brief: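 PC-3 cells were seeded in medium with 5% FBS; after 24 h a plate was fixed with 10% TCA as T₀. Vehicle (0.1% DMSO) or compound was given for 48 h, then cells were TCA-fixed, stained with 0.4% SRB in 1% acetic acid, solubilized in 10 mM Trizma base and read at 515 nm. IC₅₀ is the concentration halving the protein increase seen in controls.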

A498 = test: Cytotoxicity against human A498 cells assessed as cell growth level at 10 uM; assay type: functional
PC-3 [8] = test: Cytotoxicity against human PC3 cells assessed as cell growth level at 10 uM; assay type: functional
[9] = Cytotoxicity against human H1299 cells assessed as cell viability at 100 uM after 48 hrs by MTT assay; assay type: functional; conditions: NCI-H1299, 48 h, read-out: Activity; method in brief: as §2
[10] = target: T1, Telomerase reverse transcriptase; test: Inhibition of TERT transcriptional activity in human H1299 cells assessed SEAP activity at 10 uM incubated for 24 hrs by SEAP assay; assay type: cell-based; set-up: scale not given: the % may be the effect or the level left; method in brief: as §1
[11] = Cytotoxicity against human H1299 cells expressing hTERT and SEAP after 48 hrs by MTT assay; assay type: cell-based; conditions: nci-h1299, 48 h
Method in brief: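 H1299 stably carrying P_hTERT-SEAP, about 2 × 10³ cells per well, were grown 24 h at 37 °C, washed with PBS and given fresh medium. Compounds were added at varying amounts for 48 h, and growth was measured by MTT read at 550 nm. Values come from three experiments, with untreated cells set as 100%.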

IMR-90 = test: Cytotoxicity against human IMR90 cells after 48 hrs by MTT assay; assay type: cell-based; conditions: IMR-90, 48 h
[12] = target: DNA polymerase I, thermostable (Thermus aquaticus) (UniProt P19821); test: Inhibition of Thermus aquaticus DNA polymerase compound after telomerase extension step and before PCR-amplification step during TRAP assay
Chain of DNA polymerase I, thermostable (Thermus aquaticus) (P19821 whole entry): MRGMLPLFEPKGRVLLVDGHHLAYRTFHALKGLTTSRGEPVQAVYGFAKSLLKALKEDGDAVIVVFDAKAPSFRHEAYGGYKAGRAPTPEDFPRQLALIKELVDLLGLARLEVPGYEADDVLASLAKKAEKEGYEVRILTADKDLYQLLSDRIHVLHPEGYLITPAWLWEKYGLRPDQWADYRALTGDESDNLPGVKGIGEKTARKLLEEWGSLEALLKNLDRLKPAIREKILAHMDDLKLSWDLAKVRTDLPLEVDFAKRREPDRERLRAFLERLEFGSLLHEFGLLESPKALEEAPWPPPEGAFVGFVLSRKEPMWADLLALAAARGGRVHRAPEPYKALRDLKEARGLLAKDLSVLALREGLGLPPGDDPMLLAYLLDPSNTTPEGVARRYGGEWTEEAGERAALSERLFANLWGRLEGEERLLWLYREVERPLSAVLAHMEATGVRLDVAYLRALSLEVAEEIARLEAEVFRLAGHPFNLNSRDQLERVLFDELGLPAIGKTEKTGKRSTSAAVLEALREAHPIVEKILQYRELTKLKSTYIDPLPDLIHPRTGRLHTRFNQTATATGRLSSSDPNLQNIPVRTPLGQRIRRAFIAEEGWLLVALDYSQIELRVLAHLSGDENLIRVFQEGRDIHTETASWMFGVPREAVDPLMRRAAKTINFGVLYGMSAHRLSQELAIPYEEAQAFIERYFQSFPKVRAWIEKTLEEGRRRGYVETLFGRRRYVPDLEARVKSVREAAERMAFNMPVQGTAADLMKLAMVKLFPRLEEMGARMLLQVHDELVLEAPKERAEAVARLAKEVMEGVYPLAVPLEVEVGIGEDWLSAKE
Method in brief: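 TRAP-m variant: compounds were added after the telomerase extension step and before PCR amplification, using H1299 telomerase extracts, with RNase A-treated extracts as negative control.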

[13] = target: T1, Telomerase reverse transcriptase; test: Inhibition of TERT activity in human H1299 cells homogenates incubated for 5 mins by TRAP assay; assay type: cell-free; method in brief: as §3
[14] = Cytotoxicity against human NCI-ADR-RES cells assessed as cell growth level at 10 uM; assay type: functional
MOLT-4 = test: Cytotoxicity against human MOLT4 cells assessed as cell growth level at 10 uM; assay type: functional
COLO 205 = test: Cytotoxicity against human COLO205 cells assessed as cell growth level at 10 uM; assay type: functional

Activity [1] [%] | TERT inhibition (active/not active) [5] | Activity [6] [%] | IC50 (PC-3 [7]) [µM] | Activity [10] [%] | inhibition [12] | IC50 [13] [µM] | SMILES | viability at 1 µM [2] [%] | Activity (DU-145) [%] | Activity [3] [%] | viability at 10 µM [4] [%] | Activity (SNB-19) [%] | Activity (A498) [%] | Activity (PC-3 [8]) [%] | viability at 100 µM [9] [%] | Activity [11] | IC50 (IMR-90) [µM] | Activity [14] [%] | Activity (MOLT-4) [%] | Activity (COLO 205) [%]
0 | inactive | 83 | > 30 | 35 |  |  | O=C1c2ccccc2C(=O)c2c1ccc1nc(CCN3CCN(c4ncccn4)CC3)[nH]c21 | 91 |  |  | 84 |  |  |  | 0 | Non-toxic | 100 |  |  | 
3 | inactive | 69 | 5.1 | 0 |  |  | O=C1c2ccccc2C(=O)c2c1ccc1nc(CCl)[nH]c21 | 82 |  |  | 0 |  |  |  | 0 |  |  |  |  | 
37 | inactive | 103 | > 30 | 93 |  |  | O=C1c2ccccc2C(=O)c2c1ccc1nc(CCN3CCN(c4ccccc4)CC3)[nH]c21 | 94 |  |  | 96 |  |  |  | 65 |  |  |  |  | 
0 | Active | 92 | 6.5 | 14 | inactive | > 10 | CCN1CCN(Cc2nc3ccc4c(c3[nH]2)C(=O)c2ccccc2C4=O)CC1 | 86 |  |  | 35 |  |  |  | 0 |  |  |  |  | 
0 | inactive | 74 | 17.3 | 7 |  |  | CN1CCN(CCc2nc3ccc4c(c3[nH]2)C(=O)c2ccccc2C4=O)CC1 | 87 |  |  | 32 |  |  |  | 0 |  |  |  |  | 
0 | inactive | 77 | 6.7 | 1 |  |  | CC(C)N(C)Cc1nc2ccc3c(c2[nH]1)C(=O)c1ccccc1C3=O | 96 |  |  | 23 |  |  |  | 0 |  |  |  |  | 
0 | inactive | 103 | 16.7 | 78 |  |  | O=C1c2ccccc2C(=O)c2c1ccc1nc(CN3CCN(c4ccccc4F)CC3)[nH]c21 | 88 |  |  | 77 |  |  |  | 15 |  |  |  |  | 
0 | inactive | 96 | 17.1 | 34 |  |  | CCCN(C)Cc1nc2ccc3c(c2[nH]1)C(=O)c1ccccc1C3=O | 93 |  |  | 80 |  |  |  | 0 |  |  |  |  | 
0 | inactive | 73 | 16 | 5 |  |  | O=C1c2ccccc2C(=O)c2c1ccc1nc(CCN3CCN(Cc4ccccc4)CC3)[nH]c21 | 96 |  |  | 54 |  |  |  | 6 | Non-toxic | 100 |  |  | 
0 | inactive | 98 | > 30 | 11 |  |  | O=C1c2ccccc2C(=O)c2c1ccc1nc(CN3CCN(Cc4ccccc4)CC3)[nH]c21 | 93 |  |  | 51 |  |  |  | 13 |  |  |  |  | 
7 | inactive | 90 | 21 | 69 |  |  | CN(Cc1nc2ccc3c(c2[nH]1)C(=O)c1ccccc1C3=O)CC1OCCO1 | 104 |  |  | 90 |  |  |  | 28 |  |  |  |  | 

The remaining lines, values behind:

SMILES | Activity [1] [%] | TERT inhibition (active/not active) [5] | Activity [6] [%] | IC50 (PC-3 [7]) [µM] | Activity [10] [%] | inhibition [12] | IC50 [13] [µM] | viability at 1 µM [2] [%] | Activity (DU-145) [%] | Activity [3] [%] | viability at 10 µM [4] [%] | Activity (SNB-19) [%] | Activity (A498) [%] | Activity (PC-3 [8]) [%] | viability at 100 µM [9] [%] | Activity [11] | IC50 (IMR-90) [µM] | Activity [14] [%] | Activity (MOLT-4) [%] | Activity (COLO 205) [%]
O=C1c2ccccc2C(=O)c2c1ccc1nc(CN3CCN(c4ccccn4)CC3)[nH]c21 | 1 | inactive | 91 | > 30 | 57 |  |  | 91 | 89.1 | 63 | 69 | 81 | 68.23 | 81.46 | 20 |  |  |  |  | 
O=C1c2ccccc2C(=O)c2c1ccc1nc(CN3CCCCC3)[nH]c21 | 7 | inactive | 76 | 10.3 | 44 |  |  | 111 | 81.94 |  | 79 |  | 61.84 | 74.9 | 20 | Non-toxic | 100 |  |  | 
CN(CCc1ccccn1)Cc1nc2ccc3c(c2[nH]1)C(=O)c1ccccc1C3=O | 0 | inactive | 96 | 14.2 | 51 |  |  | 104 | 99.83 |  | 99 |  | 69.6 | 83.7 | 0 |  |  |  |  | 
O=C1c2ccccc2C(=O)c2c1ccc1nc(CN3CCC(CCCC4CCNCC4)CC3)[nH]c21 | 3 | Active | 96 | 13.8 | 8 | inactive | 5 | 97 |  |  | 0 |  |  |  | 0 |  |  |  |  | 
O=C1c2ccccc2C(=O)c2c1ccc1nc(CN3CCN(c4ccccc4)CC3)[nH]c21 | 6 | inactive | 92 | > 30 | 77 |  |  | 90 | 77.91 |  | 54 |  | 75.09 | 90.69 | 18 |  |  |  |  | 
CN1CCN(Cc2nc3ccc4c(c3[nH]2)C(=O)c2ccccc2C4=O)CC1 | 6 | Active | 106 | 6.5 | 23 | inactive | > 10 | 87 |  |  | 35 |  | 69.36 | 60.08 | 0 |  |  | 62.93 | -13.44 | 
CCN(CC)Cc1nc2ccc3c(c2[nH]1)C(=O)c1ccccc1C3=O | 0 | inactive | 91 | 10.3 | 32 |  |  | 101 |  |  | 55 |  | 49.5 | 73.54 | 0 |  |  |  | -9.43 | 81
